{"data": "Measured values of several laboratories", "method": "broth dilution", "note": "Lines come from different studies, so protocols differ."}
{"SMILES": "CO/N=C(\\C(=O)N[C@@H]1C(=O)N2C(C(=O)O)=C(CSc3nc(=O)c(=O)[nH]n3C)CS[C@H]12)c1csc(N)n1", "organism": "Neisseria gonorrhoeae", "effect on": "microbial growth", "strain": "ATCC49226", "measurement": "MIC", "value": "0.008 µg/mL"}
{"SMILES": "O=C(O[C@@H]1O[C@@H]2COC(=O)c3cc(O)c(O)c(O)c3-c3c(cc(O)c(O)c3O)C(=O)O[C@H]([C@H]1O)[C@@H]2O)c1cc(O)c(O)c(O)c1", "organism": "Streptococcus sobrinus", "effect on": "microbial growth", "time": "24 h", "measurement": "MIC", "value": "200 µg/mL"}
{"SMILES": "C/C(=N\\CCNCCNCC/N=C(\\C)c1c(O)c2ccccc2oc1=O)c1c(O)c2ccccc2oc1=O", "organism": "Aspergillus niger", "effect on": "microbial growth", "time": "48 h", "measurement": "MIC", "value": "31.2 µg/mL"}
{"SMILES": "Clc1ccc(COC(Cn2ccnc2)c2ccc(Cl)cc2Cl)c(Cl)c1 (centres unmarked)", "organism": "Lodderomyces parapsilosis", "effect on": "microbial growth", "measurement": "MIC80", "value": "0.06 µg/mL"}
{"SMILES": "O=C1O[C@H]2[C@@H]3OC(=O)c4cc(O)c(O)c(O)c4-c4c(O)c(O)c5oc(=O)c6c(c(O)c(O)c7oc(=O)c4c5c76)-c4c(cc(O)c(O)c4O)C(=O)OC[C@H]3OC(O)[C@@H]2OC(=O)c2cc(O)c(O)c(O)c2-c2c1cc(O)c(O)c2O (mixture of isomers)", "organism": "Streptococcus sobrinus", "effect on": "microbial growth", "time": "24 h", "measurement": "MIC", "value": "100 µg/mL"}
{"SMILES": "O=C(Nc1ccc2ccccc2c1)c1ccc(COC(Cn2ccnc2)c2ccc(Cl)cc2Cl)cc1 (centres unmarked)", "organism": "Lodderomyces parapsilosis", "effect on": "microbial growth", "measurement": "MIC80", "value": "32 µg/mL"}
{"SMILES": "O=C1OC[C@H]2OC(O)[C@H](O)[C@@H](O)[C@@H]2OC(=O)c2cc(O)c(O)c(O)c2-c2c(O)c(O)c3oc(=O)c4c(c(O)c(O)c5oc(=O)c2c3c54)-c2c1cc(O)c(O)c2O (mixture of isomers)", "organism": "Streptococcus sobrinus", "effect on": "microbial killing", "measurement": "MBC", "value": "200 µg/mL"}
{"SMILES": "O=C(Nc1ccc(Br)cc1)c1ccc(COC(Cn2ccnc2)c2ccc(Cl)cc2Cl)cc1 (centres unmarked)", "organism": "Lodderomyces parapsilosis", "effect on": "microbial growth", "measurement": "MIC80", "value": "0.125 µg/mL"}
{"SMILES": "O=c1oc2c(O)c(O)cc3c(=O)oc4c(O)c(O)cc1c4c23", "organism": "Streptococcus sobrinus", "effect on": "microbial growth", "time": "24 h", "measurement": "MIC", "value": "100 µg/mL"}
{"SMILES": "O=C(Nc1ccc(C(F)(F)F)cc1)c1ccc(COC(Cn2ccnc2)c2ccc(Cl)cc2Cl)cc1 (centres unmarked)", "organism": "Lodderomyces parapsilosis", "effect on": "microbial growth", "measurement": "MIC80", "value": "0.06 µg/mL"}
{"SMILES": "Oc1cc(O)c2c(c1)O[C@H](c1cc(O)c(O)c(O)c1)[C@@H](O)C2", "organism": "Streptococcus sobrinus", "effect on": "microbial killing", "measurement": "MBC", "value": "400 µg/mL"}
{"SMILES": "O=C(Nc1ccccc1)c1ccc(COC(Cn2ccnc2)c2ccc(Cl)cc2Cl)cc1 (centres unmarked)", "organism": "Lodderomyces parapsilosis", "effect on": "microbial growth", "measurement": "MIC80", "value": "0.125 µg/mL"}
{"SMILES": "C/C(=N\\NC(=O)/N=C(\\C)c1c(O)c2ccccc2oc1=O)c1c(O)c2ccccc2oc1=O", "organism": "Aspergillus niger", "effect on": "microbial growth", "time": "48 h", "measurement": "MIC", "value": "125 µg/mL"}
{"SMILES": "CC1CCC(C(C)C)C(OC2=C(Cl)C(=O)c3ccccc3C2=O)C1 (centres unmarked)", "organism": "Aspergillus niger", "effect on": "microbial growth", "measurement": "MIC", "value": "12 µg/mL"}
{"SMILES": "C/C(=N\\C(=S)/N=C(\\C)c1c(O)c2ccccc2oc1=O)c1c(O)c2ccccc2oc1=O", "organism": "Aspergillus niger", "effect on": "microbial growth", "time": "48 h", "measurement": "MIC", "value": "3.9 µg/mL"}
{"SMILES": "COc1cc(C=O)ccc1OC1=C(Cl)C(=O)c2ccccc2C1=O", "organism": "Aspergillus niger", "effect on": "microbial growth", "measurement": "MIC", "value": "12 µg/mL"}
{"SMILES": "C/C(=N\\N=C(/C)c1c(O)c2ccccc2oc1=O)c1c(O)c2ccccc2oc1=O", "organism": "Aspergillus niger", "effect on": "microbial growth", "time": "48 h", "measurement": "MIC", "value": "125 µg/mL"}
{"SMILES": "C[C@@H]1O[C@@H](OC[C@H]2O[C@@H](Oc3c(-c4ccc(O)c(O)c4)oc4cc(O)cc(O)c4c3=O)[C@H](O)[C@@H](O)[C@@H]2O)[C@H](O)[C@H](O)[C@H]1O", "organism": "Streptococcus sobrinus", "effect on": "microbial growth", "time": "24 h", "measurement": "MIC", "value": "200 µg/mL"}
{"SMILES": "Cc1ccc(NC(=O)c2ccc(COC(Cn3ccnc3)c3ccc(Cl)cc3Cl)cc2)cc1 (centres unmarked)", "organism": "Lodderomyces parapsilosis", "effect on": "microbial growth", "measurement": "MIC80", "value": "0.06 µg/mL"}
{"SMILES": "C/C(=N\\C(=N)/N=C(\\C)c1c(O)c2ccccc2oc1=O)c1c(O)c2ccccc2oc1=O", "organism": "Aspergillus niger", "effect on": "microbial growth", "time": "48 h", "measurement": "MIC", "value": "62.5 µg/mL"}
